# Assay results from publication PMC3963287 (Bioorganic & medicinal chemistry letters, 2014).
# What was measured:
# [1] = system: ACSL in bEND3 brain endothelial cells; test: In situ [14C]-palmitate incorporation into extractable lipids of bEND3 cells; assay type: cell-based; conditions: for Inhibition of [14C]-palmitate incorporation into extractable lipids: compounds at 15 μM, Figure 3A; for Potency ratio (rank order) for inhibition of [14C]-palmitate incorporation into extractable lipids: triacsin C at 1.5 μM, all other compounds at 15 μM
# In short: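 bEND3 brain endothelial cells incubated with [14C]-palmitate, with test compounds at 15 μM or the reference ACSL inhibitor at 1.5 μM. Radioactivity measured in extractable lipid (fmoles [14C]-palmitate/μg lipid), aqueous fraction and media; total recovery summed from lipid, aqueous and media. Compared to untreated controls by one-way ANOVA with Dunnett's t test; n = 3–9 independent experiments.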
# [2] = system: leukocyte recruitment (rolling, adhesion, extravasation); test: L-NAME induced leukocyte recruitment in post-capillary venules of the mesentery; assay type: in vivo; conditions: 120 minutes; for Inhibition of leukocyte rolling, adhesion and extravasation: 5 or 50 μM compound 1, 50 μM compound 9
# [3] = system: long chain fatty acyl-CoA synthetase (ACSL); test: Inhibition of ACSL activity in solubilized brain endothelial bEND3 cells; assay type: biochemical
# [4] = system: leukocyte recruitment (rolling, adhesion, extravasation); conditions: 5μM; cited from earlier work
# [5] = system: rotavirus; conditions: cited from earlier work
# [6] = aqueous; no reference given; cited from earlier work
smiles,measurement,setting,value
CCC/C=C/C/C=C/CN(O)/N=N/c1ccc(C(=O)O)cc1 [Compound 7],Inhibition of [14C]-palmitate incorporation into extractable lipids,[1],significant inhibition
same,Potency ratio (rank order) for inhibition of [14C]-palmitate incorporation into extractable lipids,[1],triacsin C > 3 > 1 > 4 > 9 = 7 > 2
C=CCCCCCCCCCNO [Compound 9],"Rolling, adhesion and extravasation rates / recruitment",[2]; 50 μM,about as effective as compound 1 at 5 μM
same,"Inhibition of leukocyte rolling, adhesion and extravasation",[2],"significantly inhibited rolling, adhesion, and extravasation"
same,Inhibition of [14C]-palmitate incorporation into extractable lipids,[1],significant inhibition
same,Potency ratio (rank order) for inhibition of [14C]-palmitate incorporation into extractable lipids,[1],triacsin C > 3 > 1 > 4 > 9 = 7 > 2
CCC/C=C/C/C=C/C=C/CNN1CCCS1(=O)=O [Compound 8],Folds less active compared with compound 3,[3],> 30 folds
C=CCCCCCCCCCNc1ccc(C(=O)O)cc1 [Compound 3],Inhibition of [14C]-palmitate incorporation into extractable lipids,[1],significant inhibition
same,Potency ratio (rank order) for inhibition of [14C]-palmitate incorporation into extractable lipids,[1],triacsin C > 3 > 1 > 4 > 9 = 7 > 2
CCC/C=C/C/C=C/C=N/N1CCCS1(=O)=O [Compound 2],Folds less active compared with compound 3,[3],> 30 folds
same,Potency ratio (rank order) for inhibition of [14C]-palmitate incorporation into extractable lipids,[1],triacsin C > 3 > 1 > 4 > 9 = 7 > 2
"CCC/C=C/C/C=C/C=C/C=N/NN=O [Triacsin C, reference compound]",Neutrophil recruitment in a model of ischemia,[4],virtually abolished neutrophil recruitment
same,"Rolling, adhesion and extravasation rates / recruitment",[2]; 5 μM,not different from each other nor were they different from vehicle alone
same,Times more potent than compound 3,[3],about 10 times
same,Potency ratio (rank order) for inhibition of [14C]-palmitate incorporation into extractable lipids,[1],triacsin C > 3 > 1 > 4 > 9 = 7 > 2
C=CCCCCCCCCCNc1ccc(C(=O)O)c(O)c1 [Compound 4],Inhibition of [14C]-palmitate incorporation into extractable lipids,[1],significant inhibition
same,Potency ratio (rank order) for inhibition of [14C]-palmitate incorporation into extractable lipids,[1],triacsin C > 3 > 1 > 4 > 9 = 7 > 2
CCC/C=C/C/C=C/C=C/CNc1ccc(C(=O)O)cc1 [Compound 1],Potency relative to triacsin C as inhibitor of rotavirus replication,[5],at least twice as potent as triacsin C
same,"Rolling, adhesion and extravasation rates / recruitment",[2]; 5 μM,inhibited the recruitment to about half the extent as at 50 μm
same,"Rolling, adhesion and extravasation rates / recruitment",[2]; 50 μM,not different from each other nor were they different from vehicle alone
same,"Inhibition of leukocyte rolling, adhesion and extravasation",[2],"significantly inhibited rolling, adhesion, and extravasation"
same,Potency relative to triacsin C in the ACSL assay,[3],one-tenth as potent as triacsin C
same,Inhibition of [14C]-palmitate incorporation into extractable lipids,[1],significant inhibition
same,Potency ratio (rank order) for inhibition of [14C]-palmitate incorporation into extractable lipids,[1],triacsin C > 3 > 1 > 4 > 9 = 7 > 2
CCCCCCCCCCCCCCCC(=O)SCCNC(=O)CCNC(=O)[C@H](O)C(C)(C)COP(=O)(O)OP(=O)(O)OC[C@H]1O[C@@H](n2cnc3c(N)ncnc32)[C@H](O)[C@@H]1OP(=O)(O)O [palmitoyl CoA],Water solubility,[6],about 1.74 g/L
